From PubChem
CHOP UPR activ – apoptotic UPR (CHOP) activation | CHO-CHOP luciferase reporter, luminescence; percent of tunicamycin response over DMSO baseline | activation, % at 10 µM | actives 0.34% (n = 330,000);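 active means at 10 µM dose, activation of 40% or more, normalized to positive control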;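 further: 100% = tunicamycin at 10 µg/mL and 0% = DMSO alone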
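Dosing – one dose, 10 µM in 0.5% DMSO · System – CHO-CHOP cells, stable luciferase reporter of PERK-eIF2a-CHOP signalling · Input – 500 cells/well · Control set – tunicamycin 10 µg/mL final as positive, DMSO-only wells as negative · Timing – 6 h compound treatment, 37 °C · Measure – % activation vs tunicamycin · Technique – luminescence read with Steady-Glo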
Fh CTSL1 inh – blocks F. hepatica cathepsin L1 in PFM18AAP counter-screen. recombinant F. hepatica cathepsin L1, Z-Leu-Arg-MCA fluorescence. inhibition, % at 5.96 µM. actives 0.49% (n = 300,000). AID 1906;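 active means inhibition above the mean of all tested compounds plus 3 SD, set per screening campaign, cut at about 17% in these data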;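 further: 0% = plate median of test compound wells and 100% = 1 µM Z-Phe-Ala-diazomethylketone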
XBP1 UPR activ – adaptive UPR (XBP1) activation; CHO-XBP1 luciferase reporter, IRE1-XBP1 UPR activation, luminescence; percent of tunicamycin response, DMSO as zero; activation, % at 20 µM; actives 0.33% (n = 330,000); AID 463104;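 active means versus positive control, 20 µM dose yields 30% or more activation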;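 further: 100% = tunicamycin at 10 µg/mL and 0% = DMSO only wells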
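Material: CHO cell line with stable XBP1 luciferase reporter; buffer or medium: F12 medium containing 10% fetal bovine serum; compound: single point, 20 µM final compound, 1% DMSO; incubation: 6 h treatment, 37 °C; measured by: glow luminescence from Steady-Glo reagent; evaluation: activation, % of tunicamycin; control set: tunicamycin high, DMSO low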
UCH37 inh – blocks the human deubiquitinase UCH37; inhibition, % (test concentration not listed); AID 588478; Q9Y5K5; purified proteasome/UCH37, Ub-AMC cleavage fluorescence; actives 0.33% (n = 330,000);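 active means mean inhibition over replicate wells above about 20%, limit read from the data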;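 further: 0% = compound-free wells with enzyme and 100% = wells lacking proteasome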
Target sequence (Q9Y5K5 whole entry, looked up): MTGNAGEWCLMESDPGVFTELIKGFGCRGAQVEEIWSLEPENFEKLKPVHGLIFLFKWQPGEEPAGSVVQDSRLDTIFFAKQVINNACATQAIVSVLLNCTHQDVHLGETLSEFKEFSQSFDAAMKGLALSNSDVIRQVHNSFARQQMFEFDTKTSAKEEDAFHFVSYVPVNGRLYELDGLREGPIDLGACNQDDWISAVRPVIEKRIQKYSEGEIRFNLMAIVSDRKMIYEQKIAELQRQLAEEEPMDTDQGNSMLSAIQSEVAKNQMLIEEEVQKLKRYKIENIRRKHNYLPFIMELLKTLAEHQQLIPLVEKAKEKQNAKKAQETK
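Reagent: Ub-AMC substrate; assay system: Proteasome-associated human UCH37 deubiquitinase; controls: no-proteasome and no-compound wells; read-out: % inhibition of Ub-AMC cleavage fluorescence; timing: 30 min preincubation with enzyme, 25 min cleavage at room temperature; signal: AMC fluorescence from Ub-AMC cleavage, excitation 355 nm, emission 460 nm; buffer or medium: Tris-HCl pH 7.4 plus ovalbumin, ATP-MgCl2, DTT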
CHOP inhibitor – inhibitors of CHOP induction in ER stress response; CHO-K1 CHOP-promoter luciferase, tunicamycin-induced, 15-18 h; inhibition, % at 10 µM; actives 3.8% (n = 220,000);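 active means compounds that reduced the stress-induced luciferase reporter signal by more than about 70% of percent inhibition, limit read from the data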;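 further: 0% = tunicamycin plus vehicle and 100% = wells without tunicamycin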
Active calls of the source: *; . = no result given. Many of the other results were omitted from the sample, so hits are more common in it than they were.

SMILES	CHOP UPR activ	Fh CTSL1 inh	XBP1 UPR activ	UCH37 inh	CHOP inhibitor
CC(C)(C)c1ccc(/C=N/OCC(=O)NCc2ccccc2)cc1	2	6	-2	.	-16
O=C(Nc1cc(C(F)(F)F)ccc1Cl)c1ccc(NC(=O)C(F)(F)F)cc1	1	5	-1	-3	45
CN1c2ccccc2C(C)(C)C12C=Nc1c(ccc3ccccc13)O2 (stereo unspecified)	6	21*	-2	4	-27
CC(=NNC(=O)COc1ccccc1-c1ccccc1)c1ccccn1	.	.	.	0	.
O=c1[nH]c(=O)n(Cc2ccco2)c2c1C(C(F)(F)F)(C(F)(F)F)N=C(C1CCCCC1)N2	-3	-1	-2	-30	10
Cc1ccccc1NC(=O)c1ccccc1NC(=O)c1cccs1	-1	-3	1	4	.
Cc1n[nH]c(=S)n(N=Cc2cccc([N+](=O)[O-])c2)c1=O	.	.	.	6	.
Fc1ccccc1COc1ccc(C=NNC(=S)NCc2ccccc2)cc1	.	.	.	7	.
COc1ccc(C2C(Oc3ccccc3)C(=O)N2c2cc(C)ccc2C)cc1OC (stereo unspecified)	1	-5	1	3	20
ON=C1CCSc2ccccc21	.	.	.	4	.
CCOC(=O)c1ccc(C=NO)[n+](Cc2ccccc2)c1	.	.	.	10	.
CC(=NN=c1scc(C)n1Cc1ccco1)c1cccc([N+](=O)[O-])c1	.	.	.	6	.
Cc1nc(N2CCCCC2)c2c(C)c(C(=O)Nc3ccccc3C(F)(F)F)sc2n1	0	4	-1	-6	71*
O=C(CN1C(=O)c2ccccc2S1(=O)=O)c1ccc2c(c1)OCCO2	-10	-2	-11	3	94*
O=C(COC(=O)c1ccc([N+](=O)[O-])o1)NC1CCS(=O)(=O)C1 (stereo unspecified)	0	-7	1	25*	-24
O=C(NNC(=S)NCCc1ccccc1)c1ccc(Br)s1	1	18*	-3	4	18
O=C(NN=Cc1ccco1)C1CC(=O)N(c2ccccc2)C1 (stereo unspecified)	.	.	.	5	.
COc1ccc(C2CC(c3ccccc3)=NN2S(=O)(=O)c2ccccc2)cc1 (stereo unspecified)	-1	0	1	4	5
CC1(C)C2CC=C(C=NNC(=O)C(N)=O)C1C2 (stereo unspecified)	.	.	.	4	.
COc1ccc(NC(=O)COc2ccc(C=Nn3c(C)nnc3C)cc2OC)cc1	.	.	.	5	.
Cc1cccc(C)c1OCC(O)CN(Cc1ccccc1O)C1CCCCC1 (stereo unspecified)	0	0	-4	1	85*
Cc1ccc(C(C)C)c(OCC(=O)OCc2c(C)noc2C)c1	-1	4	-2	5	83*
O=c1oc2cc(OCc3ccc([N+](=O)[O-])cc3)ccc2c2c1CCCC2	11	0	27	0	77*
O=C(NN=Cc1c(F)c(F)c(F)c(F)c1F)c1ccc(-c2ccccc2)cc1	.	.	.	2	.
COc1ccc(C=NNC(=O)c2ccccc2OC)cc1COc1ccc(C)cc1	.	.	.	-2	.
SMILES	CHOP UPR activ	Fh CTSL1 inh	XBP1 UPR activ	UCH37 inh	CHOP inhibitor
Nc1ccc(OC(=O)Nc2ccc(O)cc2)cc1	-5	-4	-9	2	82*
CCN1CCC2(CC1)N=C(c1ccc(F)cc1)C(=S)N2C(=O)c1ccc(C(C)(C)C)cc1	1	3	-1	9	93*
CC(=O)Nc1ccc(OCCC[n+]2ccccc2)cc1	-1	2	-2	2	-2
Cc1cccc(N(CC(O)CON=C2c3ccccc3-c3ccccc32)S(C)(=O)=O)c1 (stereo unspecified)	-2	0	-3	2	70*
COc1ccc(C=NNS(=O)(=O)c2ccc(F)cc2)cc1COc1cc(F)ccc1[N+](=O)[O-]	.	.	.	1	.
CC(=O)N(C(C)=O)c1nc(-c2ccccc2)cn1/N=C/c1cccc([N+](=O)[O-])c1	-2	2	0	.	92*
COc1ccc(Cn2nc(-c3ccccc3)c(N3CCCCC3)cc2=O)cc1	-3	5	-1	3	74*
O=C(CSc1nc2nc3c(cc2c(=O)n1-c1ccccc1)CCCC3)Nc1cccc2ccccc12	2	0	1	-1	29
CC(/C=N/NC(=O)NC1CCCCC1)=C\c1ccccc1	1	5	3	.	86*
C=CCOc1ccccc1C=NO	.	.	.	2	.
C=CCc1cccc(C=NNC(=O)C(C)Nc2ccc(C)cc2)c1O (stereo unspecified)	.	.	.	2	.
